In ChEMBL document CHEMBL1158613, “Novel trivalent anti-influenza reagent” (Bioorg Med Chem Lett, 2010) one finds solubility, Activity and inhibition data, which are given here for four molecules.

Molecules are shown by their SMILES. Activity calls are given as the source filed them. The calls are words filed in the database; no cut-off is given here.

The nature of data set [1]: Aqueous solubility of the compound. The class given is physicochemical. Particulars: buffer.
Data set [2] concerns Influenza A virus. The experiment in a line: Antiviral activity against Influenza A/PR/8/1934 (H1N1) infected in MDCK cells assessed as of viral plaque formation at 4 degC relative to control. It counts as functional, A/Puerto Rico/8/1934(H1N1). In short, it runs like this: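 Plaque reduction assay in MDCK cells infected with A/PR/8/1934 (H1N1), with compound at 400 μM during virus adsorption at 4 °C. Plaques were counted and expressed as a percentage of the virus-only control. Uninoculated cells served as the no-virus control. Single concentration only, with no dose range.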

The subject of data set [3] is Influenza A virus. The experiment in a line: Antiviral activity against Influenza A/PR/8/1934 (H1N1) infected in MDCK cells assessed as viral plaque formation at 35 degC relative to control. The class given is functional, A/Puerto Rico/8/1934(H1N1). In short, it runs like this:
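Plaque reduction assay in MDCK cells with A/PR/8/1934 (H1N1), with compound at 400 μM present during virus adsorption at 35 °C. The plaque count is given as a percentage of plaques in the virus-only control, and uninoculated cells were the blank. A single concentration was tested.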

Data set [4] concerns Influenza A virus. The experiment in a line: Inhibition of Influenza A/PR/8/1934 (H1N1)-induced hemagglutinination of chicken RBC. The class given is functional, organism-based. Conditions: A/Puerto Rico/8/1934(H1N1).

Take `NC(CCC(=O)NCCCCCCO[C@@H]1O[C@H](CO)[C@@H](O[C@@H]2O[C@H](CO)[C@H](O)[C@H](O)[C@H]2O)[C@@H](O)[C@H]1O)C(=O)NCCOCCOCCC(=O)Nc1ccc(C(c2ccc(NC(=O)CCOCCOCCNC(=O)C(N)CCC(=O)NCCCCCCO[C@@H]3O[C@H](CO)[C@@H](O[C@@H]4O[C@H](CO)[C@H](O)[C@H](O)[C@H]4O)[C@@H](O)[C@H]3O)cc2)c2ccc(NC(=O)CCOCCOCCNC(=O)C(N)CCC(=O)NCCCCCCO[C@@H]3O[C@H](CO)[C@@H](O[C@@H]4O[C@H](CO)[C@H](O)[C@H](O)[C@H]4O)[C@@H](O)[C@H]3O)cc2)cc1` (some centres undefined): the solubility entry in data set [1] is “Soluble”. Besides, the Activity in the data set with Influenza A virus [2] and in the data set with Influenza A virus [3] was 100% each time.
On to `CC(=O)N[C@H]1[C@@H]([C@@H](O)[C@H](O)CO)O[C@](O[C@H]2[C@@H](O)[C@@H](CO)O[C@@H](O[C@H]3[C@@H](O)[C@@H](O)[C@H](OCCCCCCNC(=O)CCC(N)C(=O)NCCOCCOCCC(=O)Nc4ccc(C(c5ccc(NC(=O)CCOCCOCCNC(=O)C(N)CCC(=O)NCCCCCCO[C@@H]6O[C@H](CO)[C@@H](O[C@@H]7O[C@H](CO)[C@H](O)[C@H](O[C@@]8(C(=O)O)C[C@H](O)[C@@H](NC(C)=O)[C@@H]([C@@H](O)[C@H](O)CO)O8)[C@H]7O)[C@@H](O)[C@H]6O)cc5)c5ccc(NC(=O)CCOCCOCCNC(=O)C(N)CCC(=O)NCCCCCCO[C@@H]6O[C@H](CO)[C@@H](O[C@@H]7O[C@H](CO)[C@H](O)[C@H](O[C@@]8(C(=O)O)C[C@H](O)[C@@H](NC(C)=O)[C@@H]([C@@H](O)[C@H](O)CO)O8)[C@H]7O)[C@@H](O)[C@H]6O)cc5)cc4)O[C@@H]3CO)[C@@H]2O)(C(=O)O)C[C@@H]1O` (some centres undefined), for which, in data set [1], the solubility result is “Soluble”. In addition, the Activity with Influenza A virus [2] came to 67.2%; in the data set with Influenza A virus [3], 56.6%. In addition, the inhibition entry in the data set with Influenza A virus [4] is “inactive”.
For `NC(CCC(=O)NCCCCCCO[C@@H]1O[C@H](CO)[C@@H](O[C@@H]2O[C@H](CO)[C@H](O)[C@H](O)[C@H]2O)[C@@H](O)[C@H]1O)C(=O)NCCOCCOCCOc1ccc(C(c2ccc(OCCOCCOCCNC(=O)C(N)CCC(=O)NCCCCCCO[C@@H]3O[C@H](CO)[C@@H](O[C@@H]4O[C@H](CO)[C@H](O)[C@H](O)[C@H]4O)[C@@H](O)[C@H]3O)cc2)c2ccc(OCCOCCOCCNC(=O)C(N)CCC(=O)NCCCCCCO[C@@H]3O[C@H](CO)[C@@H](O[C@@H]4O[C@H](CO)[C@H](O)[C@H](O)[C@H]4O)[C@@H](O)[C@H]3O)cc2)cc1` (some centres undefined), the solubility entry in data set [1] is on record as “Soluble”. The Activity in the data set with Influenza A virus [2] is listed as 72.4%; in the data set with Influenza A virus [3], 77.1%.
In the case of `CC(=O)N[C@H]1[C@@H]([C@@H](O)[C@H](O)CO)O[C@](O[C@H]2[C@@H](O)[C@@H](CO)O[C@@H](O[C@H]3[C@@H](O)[C@@H](O)[C@H](OCCCCCCNC(=O)CCC(N)C(=O)NCCOCCOCCOc4ccc(C(c5ccc(OCCOCCOCCNC(=O)C(N)CCC(=O)NCCCCCCO[C@@H]6O[C@H](CO)[C@@H](O[C@@H]7O[C@H](CO)[C@H](O)[C@H](O[C@@]8(C(=O)O)C[C@H](O)[C@@H](NC(C)=O)[C@@H]([C@@H](O)[C@H](O)CO)O8)[C@H]7O)[C@@H](O)[C@H]6O)cc5)c5ccc(OCCOCCOCCNC(=O)C(N)CCC(=O)NCCCCCCO[C@@H]6O[C@H](CO)[C@@H](O[C@@H]7O[C@H](CO)[C@H](O)[C@H](O[C@@]8(C(=O)O)C[C@H](O)[C@@H](NC(C)=O)[C@@H]([C@@H](O)[C@H](O)CO)O8)[C@H]7O)[C@@H](O)[C@H]6O)cc5)cc4)O[C@@H]3CO)[C@@H]2O)(C(=O)O)C[C@@H]1O` (some centres undefined), the solubility result in data set [1] is “Soluble”. The Activity in the data set with Influenza A virus [2] amounted to 15.5%; in the data set with Influenza A virus [3], 45.6%. Besides, in the data set with Influenza A virus [4], the inhibition entry is “inactive”.
